# ChEMBL document CHEMBL1926577, “Novel 1,3,4-heterodiazole analogues: synthesis and in-vitro antitumor activity” (2012)
# Activity calls are given as the source filed them. The calls are words filed in the database; no cut-off is given here.
# Legend:
# Format in all cases: functional
# [1] = test system: MOLT-4; assay: Growth inhibition of human MOLT4 cells at 10 uM after 48 hrs by coulter counter method; details: MOLT-4, 48 h, read-out: GI
# Outline: (§1)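 NCI 60-cell-line panel, single dose. Compound dissolved first in DMSO, then diluted in phosphate-buffered saline so that every final dilution held under 1% DMSO. Duplicate wells received cells at 6 × 10⁴ cells/ml. Controls held PBS/DMSO at the same dilution. Plates were incubated 48 h at 37 °C under 5% CO₂. Cells were then diluted 10-fold in saline and counted on a Coulter counter, with counts corrected for the dilution. Results are given as percent growth inhibition.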
# [2] = test system: KM12; assay: Growth inhibition of human KM12 cells at 10 uM after 48 hrs by coulter counter method; details: KM12, 48 h, read-out: GI; outline: as §1
# [3] = test system: SK-MEL-28; assay: Growth inhibition of human SK-MEL-28 cells at 10 uM after 48 hrs by coulter counter method; details: SK-MEL-28, 48 h, read-out: GI; outline: as §1
# [4] = test system: CAKI-1; assay: Growth inhibition of human Caki1 cells at 10 uM after 48 hrs by coulter counter method; outline: as §1
# [5] = test system: HL-60(TB); assay: Growth inhibition of human HL-60(TB) cells at 10 uM after 48 hrs by coulter counter method; details: HL-60, 48 h, read-out: GI
# Outline: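 Single-dose screen on the NCI 60-line panel (leukemia subpanel). Compound is dissolved in DMSO and diluted in PBS, with final DMSO below 1%. Duplicate wells hold 6 × 10⁴ cells/ml at 37 °C, 5% CO₂, for 48 h. Cells are counted by Coulter counter after 10-fold saline dilution. Read-out is percent growth versus PBS/DMSO controls, expressed as % growth inhibition.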
# [6] = test system: SK-MEL-2; assay: Growth inhibition of human SK-MEL-2 cells at 10 uM after 48 hrs by coulter counter method; details: SK-MEL-2, 48 h, read-out: GI; outline: as §1
# [7] = test system: ACHN; assay: Growth inhibition of human ACHN cells at 10 uM after 48 hrs by coulter counter method; details: read-out: GI; outline: as §1
# [8] = test system: OVCAR-8; assay: Growth inhibition of human OVCAR8 cells at 10 uM after 48 hrs by coulter counter method; details: OVCAR-8, 48 h, read-out: GI; outline: as §1
# [9] = test system: IGROV-1; assay: Growth inhibition of human IGROV1 cells at 10 uM after 48 hrs by coulter counter method; outline: as §1
# [10] = test system: UACC-62; assay: Growth inhibition of human UACC62 cells at 10 uM after 48 hrs by coulter counter method; details: UACC-62, 48 h, read-out: GI; outline: as §1
# [11] = test system: RPMI-8226; assay: Growth inhibition of human RPMI8226 cells at 10 uM after 48 hrs by coulter counter method; details: RPMI-8226, 48 h, read-out: GI; outline: as §1
# [12] = test system: A549; assay: Growth inhibition of human A549 cells at 10 uM after 48 hrs by coulter counter method; details: A549, 48 h, read-out: GI; outline: as §1
# [13] = test system: HCT-15; assay: Growth inhibition of human HCT15 cells at 10 uM after 48 hrs by coulter counter method; details: HCT-15, 48 h, read-out: GI; outline: as §1
# [14] = test system: EKVX; assay: Growth inhibition of human EKVX cells at 10 uM after 48 hrs by coulter counter method; details: read-out: GI; outline: as §1
# [15] = test system: Malme-3M; assay: Growth inhibition of human MALME-3M cells at 10 uM after 48 hrs by coulter counter method; details: read-out: GI; outline: as §1
# [16] = test system: NCI-H23; assay: Growth inhibition of human NCI-H23 cells at 10 uM after 48 hrs by coulter counter method; details: NCI-H23, 48 h, read-out: GI; outline: as §1
# [17] = test system: NCI-H226; assay: Growth inhibition of human NCI-H226 cells at 10 uM after 48 hrs by coulter counter method; details: NCI-H226, 48 h, read-out: GI; outline: as §1
# [18] = test system: SNB-19; assay: Growth inhibition of human SNB19 cells at 10 uM after 48 hrs by coulter counter method; details: SNB-19, 48 h, read-out: GI; outline: as §1
# [19] = test system: MDA-MB-468; assay: Growth inhibition of human MDA-MB-468 cells at 10 uM after 48 hrs by coulter counter method; details: MDA-MB-468, 48 h, read-out: GI; outline: as §1
# [20] = test system: SK-MEL-5; assay: Growth inhibition of human SK-MEL-5 cells at 10 uM after 48 hrs by coulter counter method; details: SK-MEL-5, 48 h, read-out: GI; outline: as §1
# [21] = test system: BT-549; assay: Growth inhibition of human BT549 cells at 10 uM after 48 hrs by coulter counter method; details: BT-549, 48 h, read-out: GI; outline: as §1
# [22] = test system: SF-295; assay: Growth inhibition of human SF295 cells at 10 uM after 48 hrs by coulter counter method; details: SF-295, 48 h, read-out: GI; outline: as §1
# [23] = test system: SR; assay: Growth inhibition of human SR cells at 10 uM after 48 hrs by coulter counter method; details: read-out: GI; outline: as §1
# [24] = test system: 786-0; assay: Growth inhibition of human 786-0 cells at 10 uM after 48 hrs by coulter counter method; details: 786-0, 48 h, read-out: GI; outline: as §1
# [25] = test system: HT-29; assay: Growth inhibition of human HT-29 cells at 10 uM after 48 hrs by coulter counter method; details: HT-29, 48 h, read-out: GI; outline: as §1
# [26] = test system: PC-3; assay: Growth inhibition of human PC3 cells at 10 uM after 48 hrs by coulter counter method; details: PC-3, 48 h, read-out: GI; outline: as §1
# [27] = test system: MDA-MB-435; assay: Growth inhibition of human MDA-MB-435 cells at 10 uM after 48 hrs by coulter counter method; details: MDA-MB-435, 48 h, read-out: GI; outline: as §1
# [28] = test system: SN12C; assay: Growth inhibition of human SN12C cells at 10 uM after 48 hrs by coulter counter method; details: read-out: GI; outline: as §1
# [29] = test system: UACC-257; assay: Growth inhibition of human UACC257 cells at 10 uM after 48 hrs by coulter counter method; details: UACC-257, 48 h, read-out: GI; outline: as §1
# [30] = test system: CCRF-CEM; assay: Growth inhibition of human CCRF-CEM cells at 10 uM after 48 hrs by coulter counter method; details: read-out: GI; outline: as §1
# [31] = test system: U-251; assay: Growth inhibition of human U251 cells at 10 uM after 48 hrs by coulter counter method; details: U-251, 48 h, read-out: GI; outline: as §1
# [32] = test system: NCI/ADR-RES; assay: Growth inhibition of human NCI/ADR-RES cells at 10 uM after 48 hrs by coulter counter method; details: read-out: GI; outline: as §1
# [33] = test system: MCF7; assay: Growth inhibition of human MCF7 cells at 10 uM after 48 hrs by coulter counter method; details: MCF7, 48 h, read-out: GI; outline: as §1
# [34] = test system: UO-31; assay: Growth inhibition of human UO31 cells at 10 uM after 48 hrs by coulter counter method; outline: as §1
# [35] = test system: TK-10; assay: Growth inhibition of human TK10 cells at 10 uM after 48 hrs by coulter counter method; details: TK-10, 48 h, read-out: GI; outline: as §1
# [36] = test system: M14; assay: Growth inhibition of human M14 cells at 10 uM after 48 hrs by coulter counter method; details: M14, 48 h, read-out: GI; outline: as §1
# [37] = test system: SNB-75; assay: Growth inhibition of human SNB75 cells at 10 uM after 48 hrs by coulter counter method; details: SNB-75, 48 h, read-out: GI; outline: as §1
# [38] = test system: NCI-H322M; assay: Growth inhibition of human NCI-H322M cells at 10 uM after 48 hrs by coulter counter method; details: read-out: GI; outline: as §1
# [39] = test system: HCT-116; assay: Growth inhibition of human HCT116 cells at 10 uM after 48 hrs by coulter counter method; details: HCT-116, 48 h, read-out: GI; outline: as §1
# [40] = test system: LOX IMVI; assay: Growth inhibition of human LOXIMVI cells at 10 uM after 48 hrs by coulter counter method; outline: as §1
# [41] = test system: T47D; assay: Growth inhibition of human T47D cells at 10 uM after 48 hrs by coulter counter method; details: read-out: GI; outline: as §1
# [42] = test system: SF-268; assay: Growth inhibition of human SF268 cells at 10 uM after 48 hrs by coulter counter method; details: SF-268, 48 h, read-out: GI; outline: as §1
# [43] = test system: K562; assay: Growth inhibition of human K562 cells at 10 uM after 48 hrs by coulter counter method; details: K562, 48 h, read-out: GI; outline: as §1
# [44] = test system: NCI-H522; assay: Growth inhibition of human NCI-H522 cells at 10 uM after 48 hrs by coulter counter method; details: NCI-H522, 48 h, read-out: GI; outline: as §1
# [45] = test system: A498; assay: Growth inhibition of human A498 cells at 10 uM after 48 hrs by coulter counter method; details: A498, 48 h, read-out: GI; outline: as §1
smiles,measurement,setting,value
O=C1CN2N=C(c3ccc(Cl)cc3)SC2=N1,inhibition of growth at 10 µM,[1],24%
same,inhibition of growth at 10 µM,[2],38.3%
same,inhibition of growth at 10 µM,[3],< 10%
same,growth inhibition (GI),[4],Active
same,inhibition of growth at 10 µM,[5],< 10%
same,inhibition of growth at 10 µM,[6],< 10%
same,inhibition of growth at 10 µM,[7],17.3%
same,inhibition of growth at 10 µM,[8],39.8%
same,growth inhibition (GI),[9],Active
same,inhibition of growth at 10 µM,[10],20.7%
same,inhibition of growth at 10 µM,[11],43.5%
same,inhibition of growth at 10 µM,[12],< 10%
same,inhibition of growth at 10 µM,[13],51.2%
same,inhibition of growth at 10 µM,[14],< 10%
same,inhibition of growth at 10 µM,[15],22%
same,inhibition of growth at 10 µM,[16],14.9%
same,inhibition of growth at 10 µM,[17],11.4%
same,inhibition of growth at 10 µM,[18],18.2%
same,inhibition of growth at 10 µM,[19],< 10%
same,inhibition of growth at 10 µM,[20],21.2%
same,inhibition of growth at 10 µM,[21],39.5%
same,inhibition of growth at 10 µM,[22],38.6%
same,inhibition of growth at 10 µM,[23],32.5%
same,inhibition of growth at 10 µM,[24],< 10%
same,inhibition of growth at 10 µM,[25],31.1%
same,inhibition of growth at 10 µM,[26],25.7%
same,inhibition of growth at 10 µM,[27],11.7%
same,inhibition of growth at 10 µM,[28],20.1%
same,inhibition of growth at 10 µM,[29],< 10%
same,inhibition of growth at 10 µM,[30],62.5%
same,inhibition of growth at 10 µM,[31],19.9%
same,inhibition of growth at 10 µM,[32],< 10%
same,inhibition of growth at 10 µM,[33],25.7%
same,growth inhibition (GI),[34],Active
same,inhibition of growth at 10 µM,[35],< 10%
same,inhibition of growth at 10 µM,[36],31.4%
same,inhibition of growth at 10 µM,[37],< 10%
same,inhibition of growth at 10 µM,[38],31%
same,inhibition of growth at 10 µM,[39],39.9%
same,growth inhibition (GI),[40],Active
same,inhibition of growth at 10 µM,[41],13%
same,inhibition of growth at 10 µM,[42],16.5%
same,inhibition of growth at 10 µM,[43],18.8%
same,inhibition of growth at 10 µM,[44],32.4%
same,inhibition of growth at 10 µM,[45],< 10%
